Each block holds one compound with its values, some of them ahead of it.
What was measured:
[1] = tested on: Mus musculus; assay: Biodistribution of intravenously injected [82Br]-labeled compound in bone of BDF1 female mice bearing subcutaneous Lewis lung carcinoma after 1 hours; assay type: ADME, organism-based, Bone element; conditions: in vivo, iv
Method in brief: (§1)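 82Br-labeled nucleoside given intravenously to female BDF1 mice bearing subcutaneous Lewis lung carcinoma, at 47-130 μg carrying 20-60 kBq. Mice sacrificed at each time point. Wet-weighed tissues γ-counted. Values are percent injected dose per gram wet tissue, mean ± SD, n = 6.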

[2] = tested on: Mus musculus; assay: Biodistribution of intravenously injected [82Br]-labeled compound in gut of BDF1 female mice bearing subcutaneous Lewis lung carcinoma after 0.50 hours; assay type: ADME, organism-based; conditions: in vivo, iv, 0.5 h; method in brief: as §1
[3] = tested on: Mus musculus; assay: Biodistribution of intravenously injected [82Br]-labeled compound in gut of BDF1 female mice bearing subcutaneous Lewis lung carcinoma after 1 hours; assay type: ADME, organism-based; conditions: in vivo, iv; method in brief: as §1
[4] = tested on: Mus musculus; assay: Biodistribution of intravenously injected [82Br]-labeled compound in kidney of BDF1 female mice bearing subcutaneous Lewis lung carcinoma after 0.25 hours; assay type: ADME, organism-based; conditions: in vivo, iv
Method in brief: (§2)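 Female BDF1 mice with subcutaneous Lewis lung carcinoma given an iv injection of [82Br]-labelled nucleoside, 47-130 μg carrying 20-60 kBq 82Br. Tissues were excised, weighed wet and γ-counted. Values are percent injected dose per gram of wet tissue, mean ± standard deviation of six animals, with organ-to-tumour ratios derived.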

[5] = tested on: Mus musculus; assay: Biodistribution of intravenously injected [82Br]-labeled compound in kidney of BDF1 female mice bearing subcutaneous Lewis lung carcinoma after 0.5 hours; assay type: ADME, organism-based; conditions: in vivo, iv; method in brief: as §2
[6] = tested on: Mus musculus; assay: Biodistribution of intravenously injected [82Br]-labeled compound in bone of BDF1 female mice bearing subcutaneous Lewis lung carcinoma after 0.5 hours; assay type: ADME, organism-based, Bone element; conditions: in vivo, iv; method in brief: as §1
[7] = tested on: Mus musculus; assay: Biodistribution of intravenously injected [82Br]-labeled compound in kidney of BDF1 female mice bearing subcutaneous Lewis lung carcinoma after 2 hours; assay type: ADME, organism-based; conditions: in vivo, iv; method in brief: as §2
[8] = tested on: Mus musculus; assay: Biodistribution of intravenously injected [82Br]-labeled compound in liver of BDF1 female mice bearing subcutaneous Lewis lung carcinoma after 1 hours; assay type: ADME, organism-based; conditions: in vivo, iv; method in brief: as §2
[9] = tested on: Mus musculus; assay: Biodistribution of intravenously injected [82Br]-labeled compound in lung of BDF1 female mice bearing subcutaneous Lewis lung carcinoma after 24 hours; assay type: ADME, organism-based; conditions: in vivo, iv; method in brief: as §2
[10] = tested on: Mus musculus; assay: Biodistribution of intravenously injected [82Br]-labeled compound in lung of BDF1 female mice bearing subcutaneous Lewis lung carcinoma after 4 hours; assay type: ADME, organism-based; conditions: in vivo, iv; method in brief: as §2
[11] = tested on: Mus musculus; assay: Biodistribution of intravenously injected [82Br]-labeled compound in muscle of BDF1 female mice bearing subcutaneous Lewis lung carcinoma after 0.25 hours; assay type: ADME, organism-based, Muscle tissue; conditions: in vivo, iv; method in brief: as §2
[12] = tested on: Mus musculus; assay: Biodistribution of intravenously injected [82Br]-labeled compound in skin of BDF1 female mice bearing subcutaneous Lewis lung carcinoma after 8 hours; assay type: ADME, organism-based, Zone of skin; conditions: in vivo, iv; method in brief: as §2
[13] = tested on: Mus musculus; assay: Biodistribution of intravenously injected [82Br]-labeled compound in spleen of BDF1 female mice bearing subcutaneous Lewis lung carcinoma after 0.25 hours; assay type: ADME, organism-based; conditions: in vivo, iv; method in brief: as §2
[14] = tested on: Mus musculus; assay: Biodistribution of intravenously injected [82Br]-labeled compound in stomach of BDF1 female mice bearing subcutaneous Lewis lung carcinoma after 1 hours; assay type: ADME, organism-based; conditions: in vivo, iv
[15] = tested on: Mus musculus; assay: Biodistribution of intravenously injected [82Br]-labeled compound in stomach of BDF1 female mice bearing subcutaneous Lewis lung carcinoma after 2 hours; assay type: ADME, organism-based; conditions: in vivo, iv
[16] = tested on: Mus musculus; assay: Biodistribution of intravenously injected [82Br]-labeled compound in skin of BDF1 female mice bearing subcutaneous Lewis lung carcinoma after 0.25 hours; assay type: ADME, organism-based, Zone of skin; conditions: in vivo, iv; method in brief: as §2
[17] = tested on: Mus musculus; assay: Biodistribution of intravenously injected [131I]-labeled compound in blood of BDF1 female mice bearing subcutaneous Lewis lung carcinoma after 1 hours; assay type: ADME, organism-based; conditions: in vivo, iv
Method in brief: (§3)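 Female BDF1 mice bearing subcutaneous Lewis lung carcinoma received a single intravenous dose of 0.5-1.8 μg of the 131I-labeled nucleoside (55-110 kBq). They were sacrificed at set times, and tissues were weighed wet and γ-counted. Activity is expressed as percent of injected dose per gram of wet tissue, given as mean ± standard deviation for six animals.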

[18] = tested on: Mus musculus; assay: Biodistribution of intravenously injected [131I]-labeled compound in bone of BDF1 female mice bearing subcutaneous Lewis lung carcinoma after 8 hours; assay type: ADME, organism-based, Bone element; conditions: in vivo, iv; method in brief: as §3
[19] = tested on: Mus musculus; assay: Biodistribution of intravenously injected [131I]-labeled compound in gut of BDF1 female mice bearing subcutaneous Lewis lung carcinoma after 1 hours; assay type: ADME, organism-based; conditions: in vivo, iv; method in brief: as §3
[20] = tested on: Mus musculus; assay: Biodistribution of intravenously injected [131I]-labeled compound in lung of BDF1 female mice bearing subcutaneous Lewis lung carcinoma after 1 hours; assay type: ADME, organism-based; conditions: in vivo, iv; method in brief: as §3
[21] = tested on: Mus musculus; assay: Biodistribution of intravenously injected [131I]-labeled compound in lung of BDF1 female mice bearing subcutaneous Lewis lung carcinoma after 24 hours; assay type: ADME, organism-based; conditions: in vivo, iv; method in brief: as §3
[22] = tested on: Mus musculus; assay: Biodistribution of intravenously injected [131I]-labeled compound in liver of BDF1 female mice bearing subcutaneous Lewis lung carcinoma after 2 hours; assay type: ADME, organism-based; conditions: in vivo, iv; method in brief: as §3
[23] = tested on: Mus musculus; assay: Biodistribution of intravenously injected [131I]-labeled compound in muscle of BDF1 female mice bearing subcutaneous Lewis lung carcinoma after 24 hours; assay type: ADME, organism-based, Muscle tissue; conditions: in vivo, iv
Method in brief: (§4)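 Female BDF1 mice with subcutaneous Lewis lung carcinoma given i.v. 0.5-1.8 μg of 131I-labeled nucleoside (55-110 kBq). Killed at set times. Tissues weighed wet and γ-counted. Radioactivity expressed as percent injected dose per gram wet tissue, mean ± SD of six animals.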

[24] = tested on: Mus musculus; assay: Biodistribution of intravenously injected [131I]-labeled compound in muscle of BDF1 female mice bearing subcutaneous Lewis lung carcinoma after 1 hours; assay type: ADME, organism-based, Muscle tissue; conditions: in vivo, iv; method in brief: as §4
[25] = tested on: Mus musculus; assay: Biodistribution of intravenously injected [131I]-labeled compound in skin of BDF1 female mice bearing subcutaneous Lewis lung carcinoma after 8 hours; assay type: ADME, organism-based, Zone of skin; conditions: in vivo, iv; method in brief: as §4
[26] = species: Mus musculus; assay: Other urinary compounds observed in BDF1 female mice bearing lewis lung tumor after 0-0.5 hr of injected [131I]-compound; assay type: functional, tissue-based; conditions: Urine
[27] = species: Mus musculus; assay: Urinary [131I]5-iodouracil observed in BDF1 female mice bearing lewis lung tumor after 2-3 h of injected [131I]-compound; assay type: functional, tissue-based; conditions: Urine
[28] = species: Mus musculus; assay: Urinary [131I]5-iodouracil observed in BDF1 female mice bearing lewis lung tumor after 6-7 hr of injected [131I]-compound; assay type: functional, tissue-based; conditions: Urine
[29] = species: Mus musculus; assay: Urinary iodide observed in BDF1 female mice bearing lewis lung tumor after 6-7 hr of injected [131I]-compound; assay type: functional, tissue-based; conditions: Urine
[30] = tested on: Mus musculus; assay: Biodistribution of intravenously injected [131I]-labeled compound in tumor of BDF1 female mice bearing subcutaneous Lewis lung carcinoma after 4 hr; assay type: ADME, organism-based; conditions: in vivo, iv; method in brief: as §4
[31] = tested on: Mus musculus; assay: Biodistribution of intravenously injected [131I]-labeled compound in tumor of BDF1 female mice bearing subcutaneous Lewis lung carcinoma after 0.50 hours; assay type: ADME, organism-based; conditions: in vivo, iv, 0.5 h; method in brief: as §4
[32] = tested on: Mus musculus; assay: Biodistribution of intravenously injected [131I]-labeled compound in tumor of BDF1 female mice bearing subcutaneous Lewis lung carcinoma after 1 hours; assay type: ADME, organism-based; conditions: in vivo, iv; method in brief: as §4
[33] = tested on: Mus musculus; assay: Biodistribution of intravenously injected [131I]-labeled compound in blood of BDF1 female mice bearing subcutaneous Lewis lung carcinoma after 0.50 hours; assay type: ADME, organism-based; conditions: in vivo, iv, 0.5 h; method in brief: as §3
[34] = tested on: Mus musculus; assay: Biodistribution of intravenously injected [131I]-labeled compound in skin of BDF1 female mice bearing subcutaneous Lewis lung carcinoma after 1 hours; assay type: ADME, organism-based, Zone of skin; conditions: in vivo, iv; method in brief: as §4

Injected dose/g [1]: 0.26%
Injected dose/g [2]: 0.72%
Injected dose/g [3]: 0.42%
Injected dose/g [4]: 7.69%
Injected dose/g [5]: 2.68%
Injected dose/g [6]: 0.3%
Injected dose/g [7]: 0.71%
Injected dose/g [8]: 0.34%
Injected dose/g [9]: 0.35%
Injected dose/g [10]: 0.38%
Injected dose/g [11]: 0.89%
Injected dose/g [12]: 0.34%
Injected dose/g [13]: 1.06%
Injected dose/g [14]: 0.5%
Injected dose/g [15]: 0.52%
Injected dose/g [16]: 1.39%
SMILES: O=c1[nH]c(=O)n([C@H]2O[C@@H](CO)[C@H](O)[C@H]2F)cc1Br

Injected dose/g [17]: 13.3%
Injected dose/g [18]: 0.7%
Injected dose/g [19]: 2.5%
Injected dose/g [20]: 7%
Injected dose/g [21]: 0.1%
Injected dose/g [22]: 2.8%
Injected dose/g [23]: 0.03%
Injected dose/g [24]: 2.3%
Injected dose/g [25]: 2.1%
Injected dose/g [30]: 3.3%
Injected dose/g [31]: 3.7%
Injected dose/g [32]: 4.1%
Injected dose/g [33]: 16%
Injected dose/g [34]: 5%
SMILES: O=c1[nH]c(=O)n([C@@H]2O[C@H](CO)[C@@H](O)[C@H]2F)cc1I
Radioactive constituents [26]: 2.6%
Radioactive constituents [27]: 0%
Radioactive constituents [28]: 0%
Radioactive constituents [29]: 39.8%

From ChEMBL document CHEMBL1124493, “Synthesis and tumor uptake of 5-82Br- and 5-131I-labeled 5-halo-1-(2-fluoro-2-deoxy-beta-D-ribofuranosyl)uracils” (J Med Chem, 1989)
